Test results reported in ChEMBL document CHEMBL4043228, “Design and synthesis of pregnenolone/2-cyanoacryloyl conjugates with dual NF-κB inhibitory and anti-proliferative activities” (Bioorg Med Chem Lett, 2017).
Blank lines part the entries; values can stand above or below the compound they belong to. Activity calls are given as the source filed them. No cut-off for these calls is given here.

How the values were obtained:
HepG2 = test: Antiproliferative activity against human HepG2 cells after 48 hrs by MTT assay; assay type: functional, cell-based; conditions: HepG2, 48 h
Procedure, shortened: (§1)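 Tumour cell lines MCF-7, A549, H157, HepG2 and HL-60 were tested by MTT method; doxorubicin served as positive control.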

HL-60 = test: Antiproliferative activity against human HL60 cells after 48 hrs by MTT assay; assay type: functional, cell-based; conditions: HL-60, 48 h; procedure, shortened: as §1
A549 = test: Antiproliferative activity against human A549 cells after 48 hrs by MTT assay; assay type: functional, cell-based; conditions: A549, 48 h; procedure, shortened: as §1
NCI-H157 = test: Antiproliferative activity against human NCI-H157 cells after 48 hrs by MTT assay; assay type: functional, cell-based; conditions: NCI-H157, 48 h; procedure, shortened: as §1
[1] = Inhibition of TNFalpha-stimulated NF-kappaB (unknown origin) activation expressed in HEK293 cells incubated for 6 hrs with TNFalpha followed by incubation in dark for 30 mins by luciferase reporter gene assay; assay type: cell-based; conditions: Homo sapiens
Procedure, shortened: (§2)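 HEK293 cells stably carrying NF-κB-responsive luciferase reporter (selected with 1 mg/mL G418) seeded, after 24 h stimulated with TNF-α 0.2 μg/mL, then exposed to compounds for 6 h; lysate incubated with luciferase substrate 30 min in dark, luminescence read. Screening at 20 µg/mL as percent inhibition; IC50 from nine concentrations, 0.78-20 μM. PS-341 reference.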

[2] = Cytotoxicity against HEK293 cells assessed as cell viability at 20 ug/ml relative to control; assay type: cell-based; conditions: human, read-out: Activity
Procedure, shortened: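 HEK293/NF-κB reporter cells exposed to compounds at 20 µg/mL; cytotoxicity assessed.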

Homo sapiens [3] = species on record: Homo sapiens; test: Inhibition of TNFalpha-stimulated NF-kappaB (unknown origin) activation expressed in HEK293 cells at 20 ug/ml incubated for 6 hrs with TNFalpha followed by incubation in dark for 30 mins by luciferase reporter gene assay relative to control; assay type: cell-based; procedure, shortened: as §2
MCF7 = test: Antiproliferative activity against human MCF7 cells after 48 hrs by MTT assay; assay type: functional, cell-based; conditions: MCF7, 48 h; procedure, shortened: as §1
Homo sapiens [4] = species on record: Homo sapiens; test: Inhibition of TNFalpha-stimulated NF-kappaB (unknown origin) activation assessed as IkappaBalpha degradation at 10 uM after 4 hrs by Western blot analysis

IC50 (HepG2): > 50 µM
IC50 (HL-60): > 100 µM
IC50 (A549): > 50 µM
IC50 (NCI-H157): 24.5 µM
IC50 [1]: 7.5 µM
IC50 (MCF7): > 50 µM
Structure (SMILES): CC(=O)[C@H]1CC[C@H]2[C@@H]3CC=C4C[C@@H](OC(=O)NCCNC(=O)/C(C#N)=C/c5ccc(C#N)cc5)CC[C@]4(C)[C@H]3CC[C@]12C
viability at 20 ug/ml [2]: 64.4%
inhibition (Homo sapiens [3]): 64.4%

Structure (SMILES): COc1ccc(/C=C(\C#N)C(=O)NCCNC(=O)O[C@H]2CC[C@@]3(C)C(=CC[C@H]4[C@@H]5CC[C@H](C(C)=O)[C@@]5(C)CC[C@@H]43)C2)cc1
inhibition (Homo sapiens [3]): 22.3%

Structure (SMILES): COc1ccc(/C=C(\C#N)C(=O)NCCNC(=O)O[C@H]2CC[C@@]3(C)C(=CC[C@H]4[C@@H]5CC[C@H](C(C)=O)[C@@]5(C)CC[C@@H]43)C2)cc1O
inhibition (Homo sapiens [3]): 14.5%

Structure (SMILES): CC(=O)[C@H]1CC[C@H]2[C@@H]3CC=C4C[C@@H](OC(=O)NCCNC(=O)/C(C#N)=C/c5ccc(C(C)C)cc5)CC[C@]4(C)[C@H]3CC[C@]12C
inhibition (Homo sapiens [3]): 2.1%

inhibition (Homo sapiens [4]): Active
IC50 (HepG2): > 50 µM
IC50 (HL-60): 10.1 µM
IC50 (A549): > 50 µM
IC50 (NCI-H157): > 50 µM
IC50 [1]: 10.3 µM
IC50 (MCF7): > 50 µM
Structure (SMILES): CC(=O)[C@H]1CC[C@H]2[C@@H]3CC=C4C[C@@H](OC(=O)NCCNC(=O)/C(C#N)=C/c5ccc([N+](=O)[O-])cc5)CC[C@]4(C)[C@H]3CC[C@]12C
viability at 20 ug/ml [2]: 74.5%
inhibition (Homo sapiens [3]): 78.3%

Structure (SMILES): CC(=O)[C@H]1CC[C@H]2[C@@H]3CC=C4C[C@@H](OC(=O)NCCNC(=O)/C(C#N)=C/c5ccc(Br)cc5)CC[C@]4(C)[C@H]3CC[C@]12C
inhibition (Homo sapiens [3]): 15.9%

Structure (SMILES): CC(=O)[C@H]1CC[C@H]2[C@@H]3CC=C4C[C@@H](OC(=O)NCCNC(=O)/C(C#N)=C/c5ccc6c(c5)OCCO6)CC[C@]4(C)[C@H]3CC[C@]12C
inhibition (Homo sapiens [3]): 4.2%

Structure (SMILES): CC(=O)[C@H]1CC[C@H]2[C@@H]3CC=C4C[C@@H](OC(=O)NCCNC(=O)/C(C#N)=C/c5ccc(N(C)C)cc5)CC[C@]4(C)[C@H]3CC[C@]12C
inhibition (Homo sapiens [3]): 1.2%

Structure (SMILES): CC(=O)[C@H]1CC[C@H]2[C@@H]3CC=C4C[C@@H](OC(=O)NCCNC(=O)/C(C#N)=C/c5cccc(Cl)c5)CC[C@]4(C)[C@H]3CC[C@]12C
inhibition (Homo sapiens [3]): 46.4%

IC50 (HepG2): > 50 µM
IC50 (HL-60): > 50 µM
IC50 (A549): > 50 µM
IC50 (NCI-H157): > 50 µM
IC50 [1]: 12.2 µM
IC50 (MCF7): > 50 µM
Structure (SMILES): CC(=O)[C@H]1CC[C@H]2[C@@H]3CC=C4C[C@@H](OC(=O)NCCNC(=O)OC(C)(C)C)CC[C@]4(C)[C@H]3CC[C@]12C
viability at 20 ug/ml [2]: 85.5%
inhibition (Homo sapiens [3]): 76.6%

IC50 (HepG2): > 50 µM
IC50 (HL-60): 15.6 µM
IC50 (A549): 30.9 µM
IC50 (NCI-H157): 21.3 µM
IC50 [1]: 3.3 µM
IC50 (MCF7): 8.8 µM
Structure (SMILES): CC(=O)[C@H]1CC[C@H]2[C@@H]3CC=C4C[C@@H](OC(=O)NCCNC(=O)/C(C#N)=C/c5cccc(C#N)c5)CC[C@]4(C)[C@H]3CC[C@]12C
viability at 20 ug/ml [2]: 59.6%
inhibition (Homo sapiens [3]): 81.4%

IC50 (HepG2): > 50 µM
IC50 (HL-60): > 50 µM
IC50 (A549): > 50 µM
IC50 (NCI-H157): > 50 µM
IC50 [1]: 12.4 µM
IC50 (MCF7): > 50 µM
Structure (SMILES): CC(=O)[C@H]1CC[C@H]2[C@@H]3CC=C4C[C@@H](OC(=O)NCCNC(=O)CC#N)CC[C@]4(C)[C@H]3CC[C@]12C
viability at 20 ug/ml [2]: 87.9%
inhibition (Homo sapiens [3]): 74.4%

IC50 [1]: 0.03 µM
Structure (SMILES): CC(C)C[C@H](NC(=O)[C@H](Cc1ccccc1)NC(=O)c1cnccn1)B(O)O [BORTEZOMIB]

IC50 (HL-60): 0.91 µM
IC50 (A549): 11 µM
IC50 (NCI-H157): 0.61 µM
IC50 (MCF7): 4.4 µM
Structure (SMILES): COc1cccc2c1C(=O)c1c(O)c3c(c(O)c1C2=O)C[C@@](O)(C(=O)CO)C[C@@H]3O[C@H]1C[C@H](N)[C@H](O)[C@H](C)O1 [DOXORUBICIN]

Structure (SMILES): CC(=O)[C@H]1CC[C@H]2[C@@H]3CC=C4C[C@@H](OC(=O)NCCNC(=O)/C(C#N)=C/c5cccc(Br)c5)CC[C@]4(C)[C@H]3CC[C@]12C
inhibition (Homo sapiens [3]): 30.9%

Structure (SMILES): CC(=O)[C@H]1CC[C@H]2[C@@H]3CC=C4C[C@@H](OC(=O)NCCNC(=O)/C(C#N)=C/c5ccc(O)cc5)CC[C@]4(C)[C@H]3CC[C@]12C
inhibition (Homo sapiens [3]): 44.9%

Structure (SMILES): CC(=O)[C@H]1CC[C@H]2[C@@H]3CC=C4C[C@@H](OC(=O)NCCNC(=O)/C(C#N)=C/c5ccccc5)CC[C@]4(C)[C@H]3CC[C@]12C
inhibition (Homo sapiens [3]): 46.7%

IC50 (HepG2): > 50 µM
IC50 (HL-60): 11.2 µM
IC50 (A549): 36.2 µM
IC50 (NCI-H157): 30.6 µM
IC50 [1]: 2.5 µM
IC50 (MCF7): 6.5 µM
Structure (SMILES): CC(=O)[C@H]1CC[C@H]2[C@@H]3CC=C4C[C@@H](OC(=O)NCCNC(=O)/C(C#N)=C/c5cccc([N+](=O)[O-])c5)CC[C@]4(C)[C@H]3CC[C@]12C
viability at 20 ug/ml [2]: 54.7%
inhibition (Homo sapiens [3]): 83.9%

Structure (SMILES): COc1cccc(/C=C(\C#N)C(=O)NCCNC(=O)O[C@H]2CC[C@@]3(C)C(=CC[C@H]4[C@@H]5CC[C@H](C(C)=O)[C@@]5(C)CC[C@@H]43)C2)c1
inhibition (Homo sapiens [3]): 22.2%

Structure (SMILES): CC(=O)[C@H]1CC[C@H]2[C@@H]3CC=C4C[C@@H](OC(=O)NCCNC(=O)/C(C#N)=C/c5ccc(Cl)cc5)CC[C@]4(C)[C@H]3CC[C@]12C
inhibition (Homo sapiens [3]): 18.8%

Structure (SMILES): CCN(CC)c1ccc(/C=C(\C#N)C(=O)NCCNC(=O)O[C@H]2CC[C@@]3(C)C(=CC[C@H]4[C@@H]5CC[C@H](C(C)=O)[C@@]5(C)CC[C@@H]43)C2)cc1
inhibition (Homo sapiens [3]): 0.5%

Structure (SMILES): CC(=O)[C@H]1CC[C@H]2[C@@H]3CC=C4C[C@@H](OC(=O)NCCNC(=O)/C(C#N)=C/c5ccc(F)cc5)CC[C@]4(C)[C@H]3CC[C@]12C
inhibition (Homo sapiens [3]): 43.1%

Structure (SMILES): COc1ccccc1/C=C(\C#N)C(=O)NCCNC(=O)O[C@H]1CC[C@@]2(C)C(=CC[C@H]3[C@@H]4CC[C@H](C(C)=O)[C@@]4(C)CC[C@@H]32)C1
inhibition (Homo sapiens [3]): 17.8%

Structure (SMILES): COc1cc(/C=C(\C#N)C(=O)NCCNC(=O)O[C@H]2CC[C@@]3(C)C(=CC[C@H]4[C@@H]5CC[C@H](C(C)=O)[C@@]5(C)CC[C@@H]43)C2)cc(O)c1OC
inhibition (Homo sapiens [3]): 22.6%

Structure (SMILES): COc1cc(/C=C(\C#N)C(=O)NCCNC(=O)O[C@H]2CC[C@@]3(C)C(=CC[C@H]4[C@@H]5CC[C@H](C(C)=O)[C@@]5(C)CC[C@@H]43)C2)ccc1O
inhibition (Homo sapiens [3]): 34.6%

IC50 (HepG2): > 50 µM
IC50 (HL-60): 45.6 µM
IC50 (A549): > 50 µM
IC50 (NCI-H157): 17.9 µM
IC50 [1]: 7.1 µM
IC50 (MCF7): 6.1 µM
Structure (SMILES): CC(=O)[C@H]1CC[C@H]2[C@@H]3CC=C4C[C@@H](OC(=O)NCCNC(=O)/C(C#N)=C/c5cccc(F)c5)CC[C@]4(C)[C@H]3CC[C@]12C
viability at 20 ug/ml [2]: 60.8%
inhibition (Homo sapiens [3]): 64.2%

Structure (SMILES): CC(=O)[C@H]1CC[C@H]2[C@@H]3CC=C4C[C@@H](OC(=O)NCCNC(=O)/C(C#N)=C/c5ccc(O)c(O)c5)CC[C@]4(C)[C@H]3CC[C@]12C
inhibition (Homo sapiens [3]): 59.3%

Structure (SMILES): COc1cc(/C=C(\C#N)C(=O)NCCNC(=O)O[C@H]2CC[C@@]3(C)C(=CC[C@H]4[C@@H]5CC[C@H](C(C)=O)[C@@]5(C)CC[C@@H]43)C2)cc(OC)c1O
inhibition (Homo sapiens [3]): 5%

Structure (SMILES): COc1ccc(/C=C(\C#N)C(=O)NCCNC(=O)O[C@H]2CC[C@@]3(C)C(=CC[C@H]4[C@@H]5CC[C@H](C(C)=O)[C@@]5(C)CC[C@@H]43)C2)cc1OC
inhibition (Homo sapiens [3]): 5.8%
